Data taken from ChEMBL document CHEMBL4152211, “Discovery of novel Methylsulfonyl phenyl derivatives as potent human Cyclooxygenase-2 inhibitors with effective anticonvulsant action: Design, synthesis, in-silico, in-vitro and in-vivo evaluation” (Eur J Med Chem, 2018).
The source made the active and inactive calls. The rule behind the calls is not given here.

Assays:
[1] = molecular target: T1, Prostaglandin G/H synthase 1 (Ovis aries) (UniProt P05979); assay: Inhibition of ovine COX1 at 10 uM using arachidonic acid as substrate preincubated for 5 mins followed by substrate addition and measured after 2 mins by ADPH probe-based fluorescence assay relative to control
T1 sequence (whole entry): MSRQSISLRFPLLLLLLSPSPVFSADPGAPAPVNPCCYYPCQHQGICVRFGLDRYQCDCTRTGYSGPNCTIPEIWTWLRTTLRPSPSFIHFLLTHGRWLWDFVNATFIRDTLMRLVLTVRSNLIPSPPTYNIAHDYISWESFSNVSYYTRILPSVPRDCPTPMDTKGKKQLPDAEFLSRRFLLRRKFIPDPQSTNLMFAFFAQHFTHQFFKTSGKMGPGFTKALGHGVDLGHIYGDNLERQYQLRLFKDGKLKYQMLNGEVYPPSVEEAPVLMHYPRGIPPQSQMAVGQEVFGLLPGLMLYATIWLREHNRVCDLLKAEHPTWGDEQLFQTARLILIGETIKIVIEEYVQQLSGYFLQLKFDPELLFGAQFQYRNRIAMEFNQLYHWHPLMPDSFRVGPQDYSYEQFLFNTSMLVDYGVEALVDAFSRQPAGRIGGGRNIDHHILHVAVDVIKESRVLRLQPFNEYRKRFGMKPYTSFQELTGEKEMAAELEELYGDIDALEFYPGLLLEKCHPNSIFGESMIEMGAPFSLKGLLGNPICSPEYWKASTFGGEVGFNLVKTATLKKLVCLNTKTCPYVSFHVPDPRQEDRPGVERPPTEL
In short: (§1)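 Kit assay in 100 mM Tris-HCl pH 8.0. Enzyme, heme and inhibitor (DMSO stocks) are incubated 5 min at room temperature. ADPH is added, then arachidonic acid starts the reaction. After 2 min, fluorescence is read at ex 535/em 590 nm. Percent inhibition is taken versus the 100% activity well, background wells included. IC50 is derived from percentage inhibition, mean of three independent experiments.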

[2] = molecular target: T2, Prostaglandin G/H synthase 2 (Homo sapiens) (UniProt P35354); assay: Inhibition of human recombinant COX2 at 10 uM using arachidonic acid as substrate preincubated for 5 mins followed by substrate addition and measured after 2 mins by ADPH probe-based fluorescence assay relative to control; in short: as §1
T2 sequence (whole entry): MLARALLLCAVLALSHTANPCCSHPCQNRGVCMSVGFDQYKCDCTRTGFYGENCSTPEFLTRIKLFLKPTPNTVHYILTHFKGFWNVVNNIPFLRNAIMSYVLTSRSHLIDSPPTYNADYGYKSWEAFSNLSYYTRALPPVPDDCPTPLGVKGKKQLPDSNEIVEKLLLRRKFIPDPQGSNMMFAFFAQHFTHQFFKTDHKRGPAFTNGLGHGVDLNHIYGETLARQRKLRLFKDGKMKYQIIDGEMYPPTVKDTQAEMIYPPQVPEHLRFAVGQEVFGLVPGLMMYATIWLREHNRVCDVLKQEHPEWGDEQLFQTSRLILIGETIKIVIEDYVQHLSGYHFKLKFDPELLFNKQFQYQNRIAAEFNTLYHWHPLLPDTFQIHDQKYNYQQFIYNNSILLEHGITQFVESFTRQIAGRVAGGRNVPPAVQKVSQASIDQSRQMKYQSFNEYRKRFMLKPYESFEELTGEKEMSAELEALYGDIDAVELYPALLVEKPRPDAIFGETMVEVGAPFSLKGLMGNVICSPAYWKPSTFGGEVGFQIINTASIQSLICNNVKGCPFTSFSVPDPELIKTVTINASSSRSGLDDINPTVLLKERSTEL

[3] = molecular target: T3, Prostaglandin G/H synthase 2 (Homo sapiens, UniProt P35354); assay: Inhibition of human recombinant COX2 using arachidonic acid as substrate preincubated for 5 mins followed by substrate addition and measured after 2 mins by ADPH probe-based fluorescence assay; in short: as §1
T3 sequence (P35354 whole entry): T2 sequence (whole entry)

Mus musculus [4] = assay: Anticonvulsant activity in Swiss albino mouse assessed as protection against subcutaneous pentylenetetrazole-induced seizures at 30 mg/kg, ip administered 0.5 hrs prior to PTZ challenge and measured after 30 mins; assay type: functional
In short: (§2)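 Male Swiss Albino mice (25–30 g), 6 per group, dosed i.p. with drugs in sterile saline, then challenged with PTZ 85 mg/kg s.c. (CD97), given at 10 ml/kg, 0.5 h or 4 h later. Each animal is observed singly for seizures. Protection is scored as protected/total animals.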

Mus musculus [5] = assay: Anticonvulsant activity in Swiss albino mouse assessed as protection against subcutaneous pentylenetetrazole-induced seizures at 100 mg/kg, ip administered 0.5 hrs prior to PTZ challenge and measured after 30 mins; assay type: functional; in short: as §2
Mus musculus [6] = assay: Anticonvulsant activity in Swiss albino mouse assessed as protection against subcutaneous pentylenetetrazole-induced seizures at 300 mg/kg, ip administered 0.5 hrs prior to PTZ challenge and measured after 30 mins; assay type: functional; in short: as §2
Mus musculus [7] = assay: Anticonvulsant activity in Swiss albino mouse assessed as protection against subcutaneous pentylenetetrazole-induced seizures at 100 mg/kg, ip administered 4 hrs prior to PTZ challenge and measured after 30 mins; assay type: functional; in short: as §2
Mus musculus [8] = assay: Anticonvulsant activity in Swiss albino mouse assessed as protection against subcutaneous pentylenetetrazole-induced seizures at 30 mg/kg, ip administered 4 hrs prior to PTZ challenge and measured after 30 mins; assay type: functional; in short: as §2
Mus musculus [9] = assay: Anticonvulsant activity in Swiss albino mouse assessed as protection against subcutaneous pentylenetetrazole-induced seizures at 300 mg/kg, ip administered 4 hrs prior to PTZ challenge and measured after 30 mins; assay type: functional; in short: as §2
Mus musculus [10] = assay: Anticonvulsant activity in Swiss albino mouse assessed as protection against subcutaneous pentylenetetrazole-induced seizures at 10 mg/kg, ip administered 4 hrs prior to PTZ challenge and measured after 30 mins; assay type: functional; in short: as §2
Mus musculus [11] = assay: Anticonvulsant activity in Swiss albino mouse assessed as protection against subcutaneous pentylenetetrazole-induced seizures at 1 mg/kg, ip administered 0.5 hrs prior to PTZ challenge and measured after 30 mins; assay type: functional; in short: as §2
Mus musculus [12] = assay: Anticonvulsant activity in Swiss albino mouse assessed as protection against subcutaneous pentylenetetrazole-induced seizures at 1 mg/kg, ip administered 4 hrs prior to PTZ challenge and measured after 30 mins; assay type: functional; in short: as §2
Mus musculus [13] = assay: Anticonvulsant activity in Swiss albino mouse assessed as protection against subcutaneous pentylenetetrazole-induced seizures at 10 mg/kg, ip administered 0.5 hrs prior to PTZ challenge and measured after 30 mins; assay type: functional; in short: as §2
Mus musculus [14] = assay: Anticonvulsant activity in Swiss albino mouse assessed as protection against subcutaneous pentylenetetrazole-induced seizures at 5 mg/kg, ip administered 0.5 hrs prior to PTZ challenge and measured after 30 mins; assay type: functional; in short: as §2
Mus musculus [15] = assay: Anticonvulsant activity in Swiss albino mouse assessed as protection against subcutaneous pentylenetetrazole-induced seizures at 5 mg/kg, ip administered 4 hrs prior to PTZ challenge and measured after 30 mins; assay type: functional; in short: as §2
Rattus norvegicus = assay: Antiepileptic activity in rat model of PTZ-induced epileptiogenesis kindling model assessed as decrease of seizure severity at 5 mg/kg, ip measured up to 28 days; assay type: functional, organism-based
In short: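 Adult male Wistar rats receive PTZ 40 mg/kg i.p. on alternate days for 28 days plus daily i.p. treatment. After each PTZ injection, rats are observed singly for 45 min and scored on the revised Racine scale (stages to 6). Group mean score per week, ±S.D. Statistics are repeated-measures ANOVA with Tukey's test.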

Structure (SMILES)	inhibition [1]	inhibition [2] [%]	IC50 [3] [µM]	further results
CS(=O)(=O)c1ccc(NC(=O)NNC(=S)NCCc2ccccc2)cc1	inactive	22	–	–
COc1ccc(NC(=S)NNC(=O)Nc2ccc(S(C)(=O)=O)cc2)cc1	inactive	62	7.15	–
CS(=O)(=O)c1ccc(NC(=O)NNC(=S)Nc2ccc(Cl)cc2)cc1	inactive	70	5.32	–
CS(=O)(=O)c1ccc(NC(=O)NNC(=S)Nc2cccc(Cl)c2Cl)cc1	inactive	46	–	–
CCCC(CCC)C(=O)[O-].[Na+] [VALPROATE SODIUM]	–	–	–	Activity (Mus musculus [6]): 100%; Activity (Mus musculus [9]): 50%
CS(=O)(=O)c1ccc(NC(=O)NNC(=S)Nc2ccccc2)cc1	inactive	50	12.8	–
Cc1ccc(-c2ncc(Cl)cc2-c2ccc(S(C)(=O)=O)cc2)cn1 [ETORICOXIB]	–	–	–	Activity (Mus musculus [10]): 50%; Activity (Mus musculus [11]): 50%; Activity (Mus musculus [12]): 50%; Activity (Mus musculus [13]): 50%; Activity (Mus musculus [14]): 67%; Activity (Mus musculus [15]): 67%; Activity (Rattus norvegicus): Active

Continued, in another order:

inhibition [1]	inhibition [2] [%]	IC50 [3] [µM]	Structure (SMILES)	further results
inactive	32	–	CCNC(=S)NNC(=O)Nc1ccc(S(C)(=O)=O)cc1	–
inactive	54	12.5	CS(=O)(=O)c1ccc(NC(=O)NNC(=S)Nc2ccc(F)cc2)cc1	–
inactive	64	3.14	Cc1cccc(C)c1NC(=S)NNC(=O)Nc1ccc(S(C)(=O)=O)cc1	Activity (Mus musculus [4]): 17%; Activity (Mus musculus [5]): 33%; Activity (Mus musculus [6]): 33%; Activity (Mus musculus [7]): 33%; Activity (Mus musculus [8]): 17%; Activity (Mus musculus [9]): 50%
inactive	62	6.42	CS(=O)(=O)c1ccc(NC(=O)NNC(=S)Nc2c(F)cccc2F)cc1	–
inactive	21	–	CS(=O)(=O)c1ccc(NC(=O)NNC(=S)NCc2ccccc2)cc1	–
